# The source made the active and inactive calls. The calls are words filed in the database; no cut-off is given here.
# Tests used:
# Staphylococcus aureus [1] = test: Antibacterial activity against Staphylococcus aureus at 100 ug/ml after 24 hrs by paper disc diffusion technique; assay type: functional; conditions: read-out: IZ
# Outline: (§1)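 Paper disc diffusion on Mueller Hinton agar, autoclaved at 120 °C for 30 min. Medium at 40–50 °C was seeded at 1 ml/100 ml with a 10^5 cfu/ml suspension matched to 0.9 McFarland. It was poured 3–4 mm deep, and discs with compound in DMSO were laid on it. Plates were pre-incubated 1 h at room temperature, then 37 °C for 24 h. The inhibition zone was measured.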
# Candida albicans [2] = test: Antifungal activity against Candida albicans at 100 ug/ml after 48 hrs by paper disc diffusion technique; assay type: functional; conditions: for zone of inhibition at 100 µg/mL: read-out: IZ
# Outline: (§2)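 Paper disc diffusion on Sabouraud dextrose agar, autoclaved at 120 °C for 30 min. Medium at 40–50 °C was seeded at 1 ml/100 ml with a 10^5 cfu/ml fungal suspension matched to 0.9 McFarland. It was poured 3–4 mm deep, and compound discs in DMSO were applied. Plates were pre-incubated 1 h at room temperature, then 28 °C for 48 h. The inhibition zone was recorded.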
# Listeria monocytogenes [3] = test: Antibacterial activity against Listeria monocytogenes after 24 hrs by agar streak dilution method; assay type: functional
# Outline: (§3)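 Agar streak dilution on Mueller Hinton agar. Compound stock in DMSO was added in graded amounts to molten sterile agar at 40–50 °C. This was poured 3–4 mm deep and left to solidify. Bacterial suspension of about 10^5 cfu/ml was applied to the serially diluted plates. Plates were incubated at 37 °C for 24 h to read the MIC. Strains were food-poisoning isolates from animal byproducts.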
# Bacillus cereus [4] = test: Antibacterial activity against Bacillus cereus after 24 hrs by agar streak dilution method; assay type: functional; outline: as §3
# Pseudomonas aeruginosa [5] = test: Antibacterial activity against Pseudomonas aeruginosa at 100 ug/ml after 24 hrs by paper disc diffusion technique; assay type: functional; conditions: read-out: IZ; outline: as §1
# Pseudomonas aeruginosa [6] = test: Antibacterial activity against Pseudomonas aeruginosa after 24 hrs by agar streak dilution method; assay type: functional; outline: as §3
# Salmonella typhimurium [7] = test: Antibacterial activity against Salmonella Typhimurium at 100 ug/ml after 24 hrs by paper disc diffusion technique; assay type: functional, Salmonella enterica subsp. enterica serovar Typhimurium; conditions: Salmonella enterica, read-out: IZ; outline: as §1
# Candida albicans [8] = test: Antifungal activity against Candida albicans after 48 hrs by agar streak dilution method; assay type: functional
# Outline: (§4)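 Fungal MIC by agar streak dilution on Sabouraud dextrose agar. Compound stock in DMSO was added in graded amounts to molten sterile medium at 40–50 °C. This was poured 3–4 mm deep and left to solidify. Fungal suspension of about 10^5 cfu/ml was applied to the serially diluted plates. Plates were incubated at 37 °C for 48 h.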
# Escherichia coli [9] = test: Antibacterial activity against Escherichia coli O157 at 100 ug/ml after 24 hrs by paper disc diffusion technique; assay type: functional; conditions: O157, 24 h, read-out: IZ
# Salmonella typhimurium [10] = test: Antibacterial activity against Salmonella Typhimurium after 24 hrs by agar streak dilution method; assay type: functional, Salmonella enterica subsp. enterica serovar Typhimurium; conditions: Salmonella enterica; outline: as §3
# Listeria monocytogenes [11] = test: Antibacterial activity against Listeria monocytogenes at 100 ug/ml after 24 hrs by paper disc diffusion technique; assay type: functional; conditions: read-out: IZ; outline: as §1
# Aspergillus flavus [12] = test: Antifungal activity against Aspergillus flavus at 100 ug/ml after 48 hrs by paper disc diffusion technique; assay type: functional; conditions: for zone of inhibition at 100 µg/mL: read-out: IZ; outline: as §2
# Bacillus cereus [13] = test: Antibacterial activity against Bacillus cereus at 100 ug/ml after 24 hrs by paper disc diffusion technique; assay type: functional; conditions: read-out: IZ; outline: as §1
# Staphylococcus aureus [14] = test: Antibacterial activity against Staphylococcus aureus after 24 hrs by agar streak dilution method; assay type: functional; outline: as §3
# Escherichia coli [15] = test: Antibacterial activity against Escherichia coli O157 after 24 hrs by agar streak dilution method; assay type: functional; conditions: O157, 24 h
# Aspergillus flavus [16] = test: Antifungal activity against Aspergillus flavus after 48 hrs by agar streak dilution method; assay type: functional; outline: as §4
Structure (SMILES),zone of inhibition at 100 µg/mL (Staphylococcus aureus [1]) [mm],zone of inhibition at 100 µg/mL (Candida albicans [2]) [mm],MIC (Listeria monocytogenes [3]) [µg/mL],MIC (Bacillus cereus [4]) [µg/mL],zone of inhibition at 100 µg/mL (Pseudomonas aeruginosa [5]) [mm],MIC (Pseudomonas aeruginosa [6]) [µg/mL],zone of inhibition at 100 µg/mL (Salmonella typhimurium [7]) [mm],MIC (Candida albicans [8]) [µg/mL],zone of inhibition at 100 µg/mL (Escherichia coli [9]) [mm],MIC (Salmonella typhimurium [10]) [µg/mL],zone of inhibition at 100 µg/mL (Listeria monocytogenes [11]) [mm],zone of inhibition at 100 µg/mL (Aspergillus flavus [12]) [mm],zone of inhibition at 100 µg/mL (Bacillus cereus [13]) [mm],MIC (Staphylococcus aureus [14]) [µg/mL],MIC (Escherichia coli [15]) [µg/mL],MIC (Aspergillus flavus [16]) [µg/mL],inhibition zone (IZ) (Aspergillus flavus [12]),inhibition zone (IZ) (Candida albicans [2])
Cc1nnc(-c2ccc(-n3c(-c4ccccc4)nc4c(Br)cc(Br)cc4c3=O)cc2)o1,15,11,12.5,1.56,12,50,12,25,14,50,15,18,17,12.5,25,9.5,–,–
O=C(N/N=C/c1ccc2ccccc2c1)c1ccc(-n2c(-c3ccccc3)nc3c(Br)cc(Br)cc3c2=O)cc1,14,13,3.12,50,13,25,12,25,13,50,16,26,12,25,25,0.39,–,–
O=C(NN1C(=O)c2ccccc2C1=O)c1ccc(-n2c(-c3ccccc3)nc3c(Br)cc(Br)cc3c2=O)cc1,10,9,> 50,5.5,11,> 50,11,50,11,> 50,10,25,16,> 50,50,0.39,–,–
CC1=NN(C(=O)c2ccc(-n3c(-c4ccccc4)nc4c(Br)cc(Br)cc4c3=O)cc2)C(=O)C1,11,9,6,> 50,12,50,14,50,–,30,16,20,11,40,–,2.5,–,–
O=C(NN1C(=O)C=CC1=O)c1ccc(-n2c(-c3ccccc3)nc3c(Br)cc(Br)cc3c2=O)cc1,9,10,> 50,50,11,> 50,17,25,9,2.9,11,17,9,> 50,> 50,4.5,–,–
O=C(N/N=C/c1ccco1)c1ccc(-n2c(-c3ccccc3)nc3c(Br)cc(Br)cc3c2=O)cc1,13,12,> 50,50,8,> 50,16,25,9,5,11,–,12,20,> 50,–,inactive,–
COc1ccc(C2SCC(=O)N2NC(=O)c2ccc(-n3c(-c4ccccc4)nc4c(Br)cc(Br)cc4c3=O)cc2)cc1 (stereo unspecified),10,10,> 50,1.9,11,50,12,25,11,40,11,20,18,45,45,1.56,–,–
CCOC(=O)c1ccc(-n2c(-c3ccccc3)nc3c(Br)cc(Br)cc3c2=O)cc1,17,–,25,50,12,50,16,–,11,3.12,14,10,9,1.56,50,25,–,inactive
O=C(N/N=C/c1ccccc1)c1ccc(-n2c(-c3ccccc3)nc3c(Br)cc(Br)cc3c2=O)cc1,12,–,35,30,12,50,10,–,11,> 50,13,10,12,25,45,25,–,inactive
O=C(N/N=C/c1ccccc1O)c1ccc(-n2c(-c3ccccc3)nc3c(Br)cc(Br)cc3c2=O)cc1,15,–,50,25.5,11,> 50,13,–,10,30,11,15,13,12.5,50,10.5,–,inactive
Cc1cc(C)n(C(=O)c2ccc(-n3c(-c4ccccc4)nc4c(Br)cc(Br)cc4c3=O)cc2)n1,10,9,12.5,25,12,30,14,50,–,20,15,–,13,50,–,–,inactive,–
OC(Cn1cncn1)(Cn1cncn1)c1ccc(F)cc1F [FLUCONAZOLE],–,18,–,–,–,–,–,1.56,–,–,–,22,–,–,–,0.78,–,–
COc1ccc(/C=N/NC(=O)c2ccc(-n3c(-c4ccccc4)nc4c(Br)cc(Br)cc4c3=O)cc2)cc1,11,–,50,35.5,11,> 50,10,–,8,> 50,12,11,13,50,> 50,25,–,inactive
NNC(=O)c1ccc(-n2c(-c3ccccc3)nc3c(Br)cc(Br)cc3c2=O)cc1,10,–,50,25,13,25,11,–,10,50,11,15,12,> 50,> 50,18.5,–,inactive
O=C(NN1C(=O)CCC1=O)c1ccc(-n2c(-c3ccccc3)nc3c(Br)cc(Br)cc3c2=O)cc1,9,–,50,> 50,11,> 50,18,–,9,1.7,12,17,9,> 50,> 50,3.5,–,inactive
